From ChEMBL document CHEMBL1944576, “Synthesis and antiplasmodial evaluation of novel chromeno[2,3-b]chromene derivatives” (Bioorg Med Chem, 2012)

Legend:
Plasmodium falciparum = assay: Antiplasmodial activity against chloroquine-sensitive ring-stage Plasmodium falciparum 3D7 assessed as [3H]hypoxanthine incorporation after 48 hrs by liquid scintillation counter; assay type: functional, organism-based
Outline: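 Ring-stage 3D7-infected erythrocytes at 0.5% parasitemia, 2.5% hematocrit, in triplicate wells with serial compound dilutions. After 48 h under standard culture conditions, 0.5 µCi [3H]-hypoxanthine was added per well and culture continued a further 24 h. Harvested cells counted by scintillation. Inhibition was taken against matched 0.5% DMSO controls. IC50 was obtained by linear interpolation, as the mean of two independent triplicate experiments.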

[1] = Cytotoxicity against human NFF assessed as growth inhibition at 100 uM after 3 days by sulforhodamine B assay; assay type: cell-based; settings: NFF cells, read-out: GI
[2] = Cytotoxicity against human NFF assessed as growth inhibition at 50 uM after 3 days by sulforhodamine B assay; assay type: cell-based; settings: NFF cells, read-out: GI
NFF = assay: Cytotoxicity against human NFF assessed as growth inhibition after 3 days by sulforhodamine B assay; assay type: cell-based; settings: 72 h
Outline: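 NFF cells were kept in log phase in RPMI 1640 with 10% FCS and 1% streptomycin at 37 °C, 5% CO2. They were seeded at 3000/well and grown 24 h before treatment. Compounds went in as DMSO solutions diluted in medium, with DMSO ≤1% and DMSO-matched controls. After 3 days cells were PBS-washed and fixed in methylated spirits. Total protein was measured by sulforhodamine B, in triplicate across three independent experiments.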

Structure (SMILES)	IC50 (Plasmodium falciparum) [µM]	inhibition at 72 h, 100 µM [1] [%]	inhibition at 72 h, 50 µM [2] [%]	IC50 (NFF) [µM]
COc1ccc2c(c1)C[C@@H]1[C@H](/C=C/c3ccc(C)cc3)c3cc(OC)ccc3O[C@]1(c1ccc(C)cc1)O2	8.9	40		
COc1cccc2c1C[C@@H]1[C@H](/C=C/c3ccc(Cl)cc3)c3c(OC)cccc3O[C@]1(c1ccc(Cl)cc1)O2	8.3	83.6		
COc1cccc2c1C[C@@H]1[C@H](/C=C/c3ccccc3)c3c(OC)cccc3O[C@]1(c1ccccc1)O2	17.3	48.6		
COc1cccc2c1C[C@@H]1[C@H](/C=C/c3ccc(Br)cc3)c3c(OC)cccc3O[C@]1(c1ccc(Br)cc1)O2	39.8	38		
COc1cc(OC)c2c(c1OC)O[C@@H](c1ccccc1)[C@H]1[C@@H]2Oc2c(OC)c(OC)cc(OC)c2[C@@H]1/C=C/c1ccccc1 (relative stereo)	3.9		46.9	
COc1ccc2c(c1)C[C@@H]1[C@H](/C=C/c3ccccc3)c3cc(OC)ccc3O[C@]1(c1ccccc1)O2	10.2	51.4		
COc1ccc2c(c1)C[C@@H]1[C@H](/C=C/c3ccc(Cl)cc3)c3cc(OC)ccc3O[C@]1(c1ccc(Cl)cc1)O2	35.6	40.4		
COc1ccc2c(c1)C[C@@H]1[C@H](/C=C/c3ccc(Br)cc3)c3cc(OC)ccc3O[C@]1(c1ccc(Br)cc1)O2	17.2	51		
CCN(CC)CCCC(C)Nc1ccnc2cc(Cl)ccc12 (stereo unspecified) [CHLOROQUINE]				34
COc1cccc2c1C[C@@H]1[C@H](/C=C/c3ccc(C)cc3)c3c(OC)cccc3O[C@]1(c1ccc(C)cc1)O2	6.8	60.1		
COc1ccc(/C=C/[C@@H]2c3c(OC)cccc3O[C@]3(c4ccc(OC)cc4)Oc4cccc(OC)c4C[C@H]23)cc1	8.2	54.6		
